Data on eight compounds can be found in ChEMBL document CHEMBL4118028, “Sesquiterpene Quinones/Hydroquinones from the Marine Sponge Spongia pertusa Esper” (J Nat Prod, 2017).

The subject of one assay is A549. Briefly: Cytotoxicity against human A549 cells after 72 hrs by CCK8 assay. The format is functional, cell-based. The note with it: A549, 72 h. (In general: Formazan colour is commonly taken as a measure of viable cells.)
The next assay deals with U-937. Briefly: Cytotoxicity against human U937 cells after 72 hrs by CCK8 assay. The note with it: U-937, 72 h.
The subject of a further assay is HeLa. Briefly: Cytotoxicity against human HeLa cells after 72 hrs by CCK8 assay. The format is functional, cell-based.
In the next assay the test system is HepG2. Kind of assay: Cytotoxicity against human HepG2 cells after 72 hrs by CCK8 assay. The following applies: HepG2, 72 h.
Assay [1] addresses Cyclin-dependent kinase 2 (Homo sapiens, UniProt P24941). Briefly: Binding affinity to CDK2 (unknown origin) by surface plasmon resonance analysis. Summed up: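 CDK-2 amine-coupled to CM5 chip flow cell 2 (50 μg/mL in 10 mM acetate pH 4.5, ~5500 RU). BSA reference cell (pH 3.8, ~6000 RU) subtracted. Running buffer PBS pH 7.4, 25 °C, 30 μL/min. Analytes at several concentrations injected 120 s, 120 s dissociation, with solvent correction. Glycine-HCl pH 2.1 regeneration for 30 s. Kd from steady-state affinity model fit.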

Some results are limits rather than exact numbers.

The IC50 is the point on the concentration scale where inhibition reaches its midpoint. The low end stands for greater potency, the high end for weaker potency. Regarding `C=C1CCC[C@@]23OC4=C(C[C@]2(C)[C@@H](C)CC[C@@]13C)C(=O)C(OCC)=CC4=O`, the IC50 with A549 is greater than 10 µM.
`C=C1CCC[C@H]2[C@](C)(CC3=C(O)C(=O)C=C(NCCc4ccccc4)C3=O)[C@@H](C)CC[C@]12C`: the IC50 is greater than 10 µM in the assay on A549, 0.6 µM with U-937, 5.4 µM in the assay with HeLa and 3.5 µM with HepG2.
`CCOC1=CC(=O)C2=C(C[C@@H]3[C@@]4(C)CCCC(C)(C)[C@@H]4CC[C@@]3(C)O2)C1=O` showed an IC50 with A549 greater than 10 µM.
`C=C1CCC[C@@]23OC4=C(C[C@]2(C)[C@@H](C)CC[C@@]13C)C(=O)C(NC)=CC4=O` displayed an IC50 in the assay on A549 greater than 10 µM.
Take `COc1cccc2c1C(=O)c1c(O)c3c(c(O)c1C2=O)C[C@@](O)(C(=O)CO)C[C@@H]3O[C@H]1C[C@H](N)[C@H](O)[C@H](C)O1` [DOXORUBICIN]: in the assay on A549, the midpoint of inhibition, the IC50, lay at 0.1 µM.
What is called Kd is a measure of binding affinity in units of concentration. Low values mean tighter binding, high ones weaker binding. The compound `C=C1CCC[C@H]2[C@]3(C)CC4=C(O[C@]3(C)CC[C@]12C)C(=O)C=C(NC)C4=O` returned an IC50 in the assay on A549 greater than 10 µM. Besides, in assay [1], the affinity, expressed as Kd, was 4.8 µM.
`C=C1CCC[C@H]2[C@]3(C)CC4=C(O[C@]3(C)CC[C@]12C)C(=O)C=C(OCC)C4=O` displayed an IC50 in the assay with A549 greater than 10 µM.
With `C=C1CCC[C@@H]2[C@@]1(C)CC[C@@]1(C)OC3=C(C[C@@]21C)C(=O)C(NC)=CC3=O`, in the assay on A549, the IC50 was greater than 10 µM.
